Measurements published in ChEMBL document CHEMBL1240306, “Allosteric inhibitors of Bcr-abl-dependent cell proliferation” (Nat Chem Biol, 2006).

Assays:
[1] = target: Tyrosine-protein kinase CSK (Homo sapiens) (UniProt P41240); assay: Inhibition of human CSK activity at 10 uM by radiometric assay
[2] = Antiproliferative activity against mouse BA/F3 Bcr-abl negative cells expressing TPR-MET kinase assessed as proliferation after 48 hrs by MTT assay; type: functional, cell-based; details: BaF3, 48 h
Outline: (§1)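 Cells seeded at 0.3–0.6 × 10^6/ml in duplicate or triplicate with increasing compound (0.005–10 μM), 37 °C, 5% CO2, 48 h. Viability by MTT dye reduction, expressed as % growth of DMSO-treated cells; IC50 from dose-response curves. Ba/F3 lines carry geneticin selection (1 mg/ml) in RPMI-1640/10% FBS; parental Ba/F3 kept with 10 U/ml murine IL-3.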

[3] = target: Cytoplasmic tyrosine-protein kinase BMX (Homo sapiens) (UniProt P51813); assay: Inhibition of human Bmx activity at 10 uM by radiometric assay
[4] = target: Ribosomal protein S6 kinase alpha-1 (Homo sapiens) (UniProt Q15418); assay: Inhibition of human Rsk1 activity at 10 uM by radiometric assay
[5] = Antiproliferative activity against mouse 32D cells transfected with p210 cells expressing Bcr-abl assessed as proliferation after 48 hrs by MTT assay; type: cell-based
[6] = target: Casein kinase II subunit alpha (Homo sapiens) (UniProt P68400); assay: Inhibition of human CK2 activity at 10 uM by radiometric assay
[7] = target: Fibroblast growth factor receptor 3 (Homo sapiens) (UniProt P22607); assay: Inhibition of human FGFR3 activity at 10 uM by radiometric assay
[8] = target: Platelet-derived growth factor receptor alpha (Homo sapiens) (UniProt P16234); details: 10 uM
[9] = target: Serine/threonine-protein kinase Chk2 (Homo sapiens) (UniProt O96017); assay: Inhibition of human CHK2 activity at 10 uM by radiometric assay
[10] = target: Tyrosine-protein kinase ZAP-70 (Homo sapiens) (UniProt P43403); assay: Inhibition of human ZAP-70 activity at 10 uM by radiometric assay
Sequence of Tyrosine-protein kinase ZAP-70 (Homo sapiens) (P43403 whole entry): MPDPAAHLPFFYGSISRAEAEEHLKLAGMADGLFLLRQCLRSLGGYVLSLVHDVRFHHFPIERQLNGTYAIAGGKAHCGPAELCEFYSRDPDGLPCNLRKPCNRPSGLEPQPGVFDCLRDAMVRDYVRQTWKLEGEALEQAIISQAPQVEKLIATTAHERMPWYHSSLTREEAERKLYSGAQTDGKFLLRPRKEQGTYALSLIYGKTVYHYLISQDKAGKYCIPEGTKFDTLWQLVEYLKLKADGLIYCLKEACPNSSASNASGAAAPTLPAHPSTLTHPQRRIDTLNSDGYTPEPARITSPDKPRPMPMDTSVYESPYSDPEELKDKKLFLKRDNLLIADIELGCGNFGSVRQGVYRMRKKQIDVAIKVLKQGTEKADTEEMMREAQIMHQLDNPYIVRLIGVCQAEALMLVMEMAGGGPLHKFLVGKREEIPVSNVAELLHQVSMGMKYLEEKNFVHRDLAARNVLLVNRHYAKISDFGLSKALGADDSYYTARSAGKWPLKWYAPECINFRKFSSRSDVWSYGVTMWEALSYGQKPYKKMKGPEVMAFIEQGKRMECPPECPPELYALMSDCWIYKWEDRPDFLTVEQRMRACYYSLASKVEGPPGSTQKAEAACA

[11] = target: cAMP-dependent protein kinase catalytic subunit beta (Homo sapiens) (UniProt P22694); details: 10 uM
[12] = target: Insulin receptor (Homo sapiens) (UniProt P06213); assay: Inhibition of human IR activity at 10 uM by radiometric assay
[13] = target: 5'-AMP-activated protein kinase catalytic subunit alpha-2 (Rattus norvegicus) (UniProt Q09137); details: 10 uM
Sequence of 5'-AMP-activated protein kinase catalytic subunit alpha-2 (Rattus norvegicus) (Q09137 whole entry): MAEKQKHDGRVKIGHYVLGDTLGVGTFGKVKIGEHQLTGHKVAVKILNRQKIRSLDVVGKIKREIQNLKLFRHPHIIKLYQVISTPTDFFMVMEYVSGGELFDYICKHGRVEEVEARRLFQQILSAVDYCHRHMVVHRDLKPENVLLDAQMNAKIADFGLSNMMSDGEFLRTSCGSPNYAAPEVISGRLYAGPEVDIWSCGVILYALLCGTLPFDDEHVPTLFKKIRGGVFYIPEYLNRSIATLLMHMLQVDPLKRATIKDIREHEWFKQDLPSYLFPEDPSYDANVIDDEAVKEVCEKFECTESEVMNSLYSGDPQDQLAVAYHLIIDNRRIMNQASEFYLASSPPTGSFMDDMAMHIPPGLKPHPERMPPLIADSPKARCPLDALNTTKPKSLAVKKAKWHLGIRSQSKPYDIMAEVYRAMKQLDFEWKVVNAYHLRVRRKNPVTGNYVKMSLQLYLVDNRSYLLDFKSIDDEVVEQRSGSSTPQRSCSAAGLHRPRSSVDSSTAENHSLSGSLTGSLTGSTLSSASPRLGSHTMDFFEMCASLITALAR

[14] = target: Serine/threonine-protein kinase D2 (Homo sapiens) (UniProt Q9BZL6); assay: Inhibition of human PKD2 activity at 10 uM by radiometric assay
[15] = target: Platelet-derived growth factor receptor beta (Homo sapiens) (UniProt P09619); assay: Inhibition of human PDGFR-beta activity at 10 uM by radiometric assay
Sequence of Platelet-derived growth factor receptor beta (Homo sapiens) (P09619 whole entry): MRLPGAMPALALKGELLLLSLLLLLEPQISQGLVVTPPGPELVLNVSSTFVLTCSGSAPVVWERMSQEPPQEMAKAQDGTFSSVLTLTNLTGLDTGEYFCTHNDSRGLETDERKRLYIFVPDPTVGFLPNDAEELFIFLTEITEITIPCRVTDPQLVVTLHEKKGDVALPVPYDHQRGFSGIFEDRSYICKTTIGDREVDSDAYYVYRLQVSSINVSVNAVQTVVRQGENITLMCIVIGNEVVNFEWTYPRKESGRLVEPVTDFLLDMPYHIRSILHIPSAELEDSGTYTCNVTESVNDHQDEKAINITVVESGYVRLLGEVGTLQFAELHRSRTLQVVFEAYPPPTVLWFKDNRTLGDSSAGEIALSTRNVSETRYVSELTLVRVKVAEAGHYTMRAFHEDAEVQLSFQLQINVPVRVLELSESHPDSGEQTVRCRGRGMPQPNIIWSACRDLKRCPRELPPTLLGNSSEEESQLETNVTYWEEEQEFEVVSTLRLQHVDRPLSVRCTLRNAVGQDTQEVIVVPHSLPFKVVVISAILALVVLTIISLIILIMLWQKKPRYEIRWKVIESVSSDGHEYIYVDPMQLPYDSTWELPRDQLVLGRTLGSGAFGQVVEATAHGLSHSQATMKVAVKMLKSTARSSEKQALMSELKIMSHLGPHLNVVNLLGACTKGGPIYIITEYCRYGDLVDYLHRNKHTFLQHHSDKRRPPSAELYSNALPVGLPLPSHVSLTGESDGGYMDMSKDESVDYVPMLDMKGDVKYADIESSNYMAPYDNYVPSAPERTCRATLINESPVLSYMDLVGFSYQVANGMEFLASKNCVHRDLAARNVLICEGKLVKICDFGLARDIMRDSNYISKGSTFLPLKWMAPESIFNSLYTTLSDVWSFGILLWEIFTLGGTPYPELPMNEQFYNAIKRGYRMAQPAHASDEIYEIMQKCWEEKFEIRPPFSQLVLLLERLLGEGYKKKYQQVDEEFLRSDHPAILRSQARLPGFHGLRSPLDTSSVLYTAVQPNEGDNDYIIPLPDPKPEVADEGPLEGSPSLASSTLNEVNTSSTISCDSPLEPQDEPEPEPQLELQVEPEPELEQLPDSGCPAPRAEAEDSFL

[16] = target: Serine/threonine-protein kinase Nek2 (Homo sapiens) (UniProt P51955); assay: Inhibition of human NEK2 activity at 10 uM by radiometric assay
[17] = target: MAP kinase-activated protein kinase 2 (Homo sapiens) (UniProt P49137); assay: Inhibition of human MAPKAP-K2 activity at 10 uM by radiometric assay
Sequence of MAP kinase-activated protein kinase 2 (Homo sapiens) (P49137 whole entry, looked up): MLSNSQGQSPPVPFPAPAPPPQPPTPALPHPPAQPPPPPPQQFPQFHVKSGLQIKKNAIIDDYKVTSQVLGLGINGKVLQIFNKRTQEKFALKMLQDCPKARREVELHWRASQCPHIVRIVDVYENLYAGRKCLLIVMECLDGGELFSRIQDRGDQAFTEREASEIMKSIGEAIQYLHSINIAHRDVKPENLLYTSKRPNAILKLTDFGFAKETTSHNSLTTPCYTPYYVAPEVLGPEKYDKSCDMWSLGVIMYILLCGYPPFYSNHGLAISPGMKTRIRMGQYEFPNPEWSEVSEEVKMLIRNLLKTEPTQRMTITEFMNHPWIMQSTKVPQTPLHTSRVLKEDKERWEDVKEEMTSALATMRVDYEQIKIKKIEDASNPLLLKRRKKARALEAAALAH

[18] = target: Protein kinase C alpha type (Homo sapiens) (UniProt P17252); assay: Inhibition of human PKCalpha activity at 10 uM by radiometric assay
[19] = target: Serine/threonine-protein kinase 3 (Homo sapiens) (UniProt Q13188); details: 10 uM
Sequence of Serine/threonine-protein kinase 3 (Homo sapiens) (Q13188 whole entry): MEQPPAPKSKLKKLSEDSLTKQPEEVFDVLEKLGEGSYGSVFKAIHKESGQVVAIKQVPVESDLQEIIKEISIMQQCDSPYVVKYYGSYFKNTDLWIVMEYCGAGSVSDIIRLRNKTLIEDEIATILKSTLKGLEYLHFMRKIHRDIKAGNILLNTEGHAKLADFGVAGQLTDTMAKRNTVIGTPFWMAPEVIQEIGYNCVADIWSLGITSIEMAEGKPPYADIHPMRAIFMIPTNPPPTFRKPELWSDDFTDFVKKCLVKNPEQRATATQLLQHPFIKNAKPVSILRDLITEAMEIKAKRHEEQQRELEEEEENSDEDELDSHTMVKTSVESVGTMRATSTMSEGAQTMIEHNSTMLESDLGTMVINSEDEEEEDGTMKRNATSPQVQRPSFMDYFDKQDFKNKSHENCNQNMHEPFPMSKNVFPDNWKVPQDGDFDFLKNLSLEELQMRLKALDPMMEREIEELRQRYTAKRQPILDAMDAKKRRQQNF

K562 = assay: Antiproliferative activity against human K562 expressing Bcr-abl assessed as proliferation after 48 hrs by MTT assay; type: functional, cell-based; details: K562, 48 h; outline: as §1
[20] = target: Mitogen-activated protein kinase 12 (Homo sapiens) (UniProt P53778); assay: Inhibition of human SAPK3 activity at 10 uM by radiometric assay
[21] = target: Vascular endothelial growth factor receptor 3 (Homo sapiens) (UniProt P35916); assay: Inhibition of human Flt-4 activity at 10 uM by radiometric assay
[22] = target: Mitogen-activated protein kinase 9 (Homo sapiens) (UniProt P45984); assay: Inhibition of human JNK2alpha2 activity at 10 uM by radiometric assay
Sequence of Mitogen-activated protein kinase 9 (Homo sapiens) (P45984 whole entry, looked up): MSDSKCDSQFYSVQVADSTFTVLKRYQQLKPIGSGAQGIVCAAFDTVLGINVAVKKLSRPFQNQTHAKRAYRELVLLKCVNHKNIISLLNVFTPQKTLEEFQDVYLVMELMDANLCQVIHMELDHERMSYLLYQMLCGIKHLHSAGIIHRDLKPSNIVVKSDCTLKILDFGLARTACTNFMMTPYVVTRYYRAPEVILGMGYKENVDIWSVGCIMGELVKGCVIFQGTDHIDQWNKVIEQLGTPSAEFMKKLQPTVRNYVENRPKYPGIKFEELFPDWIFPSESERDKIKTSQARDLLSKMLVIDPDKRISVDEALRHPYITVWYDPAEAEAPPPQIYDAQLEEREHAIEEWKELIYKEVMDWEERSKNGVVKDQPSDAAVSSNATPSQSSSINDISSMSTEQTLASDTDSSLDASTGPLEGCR

[23] = target: Vascular endothelial growth factor receptor 2 (Homo sapiens) (UniProt P35968); assay: Inhibition of human KDR activity at 10 uM by radiometric assay
[24] = target: Angiopoietin-1 receptor (Homo sapiens) (UniProt Q02763); assay: Inhibition of human Tie2 activity at 10 uM by radiometric assay
[25] = target: RAF proto-oncogene serine/threonine-protein kinase (Homo sapiens) (UniProt P04049); assay: Inhibition of human c-RAF activity at 10 uM by radiometric assay
[26] = Antiproliferation activity against mouse BA/F3 cells expressing Bcr-abl A337N mutant assessed as cell viability after 48 hrs by MTT assay; type: functional, cell-based; details: BaF3, 48 h; outline: as §1
[27] = Antiproliferative activity against human M07e Bcr-abl negative cells expressing granulocyte-macrophage colony stimulating factor assessed as proliferation after 48 hrs by MTT assay; type: functional, cell-based; details: M-07e
Outline: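 Human megakaryoblastic Mo7e cells grown in RPMI-1640, 20% FBS, with either 5 ng/ml human GM-CSF or 200 ng/ml stem cell factor (c-kit-driven growth). Compound up to 10 μM, 48 h at 37 °C; viability read by MTT reduction relative to DMSO-treated cells.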

[28] = target: RAC-alpha serine/threonine-protein kinase (Homo sapiens) (UniProt P31749); assay: Inhibition of human PKBalpha activity at 10 uM by radiometric assay
Sequence of RAC-alpha serine/threonine-protein kinase (Homo sapiens) (P31749 whole entry): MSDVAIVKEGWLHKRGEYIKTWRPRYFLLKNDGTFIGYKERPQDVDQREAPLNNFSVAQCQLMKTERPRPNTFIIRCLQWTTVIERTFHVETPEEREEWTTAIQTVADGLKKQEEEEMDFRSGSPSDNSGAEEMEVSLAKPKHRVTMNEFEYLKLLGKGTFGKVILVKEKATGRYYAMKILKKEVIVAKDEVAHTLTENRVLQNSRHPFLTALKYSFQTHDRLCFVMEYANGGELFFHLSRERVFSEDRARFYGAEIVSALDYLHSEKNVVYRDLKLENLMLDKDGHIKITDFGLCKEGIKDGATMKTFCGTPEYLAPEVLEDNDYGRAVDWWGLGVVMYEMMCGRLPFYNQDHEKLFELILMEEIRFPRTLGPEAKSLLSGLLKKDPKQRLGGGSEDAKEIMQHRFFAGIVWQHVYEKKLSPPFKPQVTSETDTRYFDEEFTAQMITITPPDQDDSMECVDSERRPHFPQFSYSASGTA

[29] = Antiproliferative activity against mouse BA/F3 Bcr-abl negative cells expressing Tel-PDGFRbeta kinase assessed as proliferation after 48 hrs by MTT assay; type: functional, cell-based; details: BaF3, 48 h; outline: as §1
[30] = Antiproliferative activity against human SUP-B15 expressing Bcr-abl assessed as proliferation after 48 hrs by MTT assay; type: functional; details: SUP-B15, 48 h; outline: as §1
[31] = target: Insulin-like growth factor 1 receptor (Homo sapiens) (UniProt P08069); assay: Inhibition of human IGF-1R activity at 10 uM by radiometric assay
[32] = target: Tyrosine-protein kinase BTK (Homo sapiens) (UniProt Q06187); assay: Inhibition of human BTK activity at 10 uM by radiometric assay
[33] = target: Aurora kinase A (Homo sapiens) (UniProt O14965); assay: Inhibition of human aurora-A activity at 10 uM by radiometric assay
Sequence of Aurora kinase A (Homo sapiens) (O14965 whole entry): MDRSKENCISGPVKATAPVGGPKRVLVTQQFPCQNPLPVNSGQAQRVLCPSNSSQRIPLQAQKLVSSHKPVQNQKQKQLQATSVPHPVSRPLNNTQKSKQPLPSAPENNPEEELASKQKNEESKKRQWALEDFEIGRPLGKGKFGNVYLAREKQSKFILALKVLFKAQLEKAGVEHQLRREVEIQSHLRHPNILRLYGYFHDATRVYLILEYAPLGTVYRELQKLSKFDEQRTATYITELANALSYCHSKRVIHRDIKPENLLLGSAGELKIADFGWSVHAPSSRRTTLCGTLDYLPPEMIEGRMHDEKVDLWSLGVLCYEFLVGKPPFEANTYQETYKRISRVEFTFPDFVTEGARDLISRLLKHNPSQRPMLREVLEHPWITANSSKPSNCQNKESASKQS

[34] = Antiproliferation activity against mouse BA/F3 cells expressing Bcr-abl A334l mutant assessed as cell viability after 48 hrs by MTT assay; type: functional, cell-based; details: BaF3, 48 h, in the assay text read “A344L” for “A334l”; outline: as §1
[35] = target: Tyrosine-protein kinase Fes/Fps (Homo sapiens) (UniProt P07332); assay: Inhibition of human Fes activity at 10 uM by radiometric assay
[36] = target: Mitogen-activated protein kinase 1 (Homo sapiens) (UniProt P28482); assay: Inhibition of human MAPK1 activity at 10 uM by radiometric assay

Sequence of Tyrosine-protein kinase CSK (Homo sapiens) (P41240 2-450 limits assumed): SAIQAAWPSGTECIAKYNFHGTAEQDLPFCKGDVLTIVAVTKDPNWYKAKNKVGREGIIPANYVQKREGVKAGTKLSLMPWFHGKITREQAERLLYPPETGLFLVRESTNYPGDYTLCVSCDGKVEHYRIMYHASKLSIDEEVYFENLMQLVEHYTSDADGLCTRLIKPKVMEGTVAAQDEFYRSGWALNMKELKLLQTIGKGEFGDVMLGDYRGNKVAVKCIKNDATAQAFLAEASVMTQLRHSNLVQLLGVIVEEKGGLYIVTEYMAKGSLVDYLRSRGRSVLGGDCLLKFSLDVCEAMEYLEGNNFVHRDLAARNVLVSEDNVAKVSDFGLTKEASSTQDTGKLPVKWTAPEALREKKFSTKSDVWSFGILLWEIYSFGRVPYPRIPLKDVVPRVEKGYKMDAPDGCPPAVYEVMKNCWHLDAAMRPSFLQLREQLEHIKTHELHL

Row | inhibition [1] | inhibition [3] | inhibition [4] | inhibition [6] | inhibition [7] | inhibition [8] | inhibition [9] | inhibition [10] | inhibition [11] | inhibition [12] | inhibition [13] | inhibition [14] | inhibition [15] | inhibition [16] | inhibition [17] | inhibition [18] | inhibition [19] | IC50 (K562) | SMILES | IC50 [2] | IC50 [5] | other results
1 | 2% | 27% | 58% | 17% | 27% | 89% | 17% | 29% | 1% | 2% | 1% | 11% | 43% | 7% | 19% | 17% | 15% | 0.109 µM | Cc1ccc(NC(=O)c2ccc(CN3CCN(C)CC3)cc2)cc1Nc1nccc(-c2cccnc2)n1 [IMATINIB] | > 10 µM | 0.112 µM | inhibition [20]: 7%; inhibition [21]: 79%; inhibition [22]: 10%; inhibition [23]: 22%; inhibition [24]: 66%; inhibition [25]: 89%; IC50 [26]: 0.339 µM; IC50 [27]: > 10 µM; inhibition [28]: 46%; IC50 [29]: 0.027 µM; IC50 [30]: 0.111 µM; inhibition [31]: 17%; inhibition [32]: 19%; inhibition [33]: 16%; IC50 [34]: 0.962 µM; inhibition [35]: 62%; inhibition [36]: 4%
2 | 0% | 7% | 0% | 0% | 7% | 0% | 0% | 0% | 0% | 26% | 0% | 55% | 18% | 3% | 0% | 0% | 0% | 0.273 µM | NC(=O)c1cccc(-c2cc(Nc3ccc(OC(F)(F)F)cc3)ncn2)c1 | > 10 µM | 0.187 µM | inhibition [20]: 0%; inhibition [21]: 30%; inhibition [22]: 14%; inhibition [23]: 23%; inhibition [24]: 2%; inhibition [25]: 0%; IC50 [26]: > 10 µM; IC50 [27]: > 10 µM; inhibition [28]: 7%; IC50 [29]: > 10 µM; IC50 [30]: 0.268 µM; inhibition [31]: 28%; inhibition [32]: 7%; inhibition [33]: 19%; IC50 [34]: 2.37 µM; inhibition [35]: 7%; inhibition [36]: 40%
